Residue numbers refer to the chain shown, from its start.
How the values were obtained:
Settings in all cases: stereoisomer not certain
OR1F12P (Homo sapiens) = target: T1, OR1F12P (Homo sapiens) (UniProt Q8NHA8)
T1 sequence (whole entry): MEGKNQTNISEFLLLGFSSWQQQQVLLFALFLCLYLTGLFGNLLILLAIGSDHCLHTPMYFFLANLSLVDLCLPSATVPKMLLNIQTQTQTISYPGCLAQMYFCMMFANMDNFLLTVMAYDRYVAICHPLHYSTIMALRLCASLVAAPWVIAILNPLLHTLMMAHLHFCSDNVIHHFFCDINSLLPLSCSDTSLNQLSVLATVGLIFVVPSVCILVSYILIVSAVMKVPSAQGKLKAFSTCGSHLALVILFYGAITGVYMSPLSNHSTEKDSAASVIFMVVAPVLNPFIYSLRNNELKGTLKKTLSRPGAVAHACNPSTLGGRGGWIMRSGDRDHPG
Procedure, shortened: (§1)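 Assay methods differ from source to source, frequently being transient luciferase assays in mammalian cell lines. For each receptor–molecule pair, the label responsive (active) applies when the original authors judged the measured signal statistically different from baseline, and non-responsive (inactive) applies otherwise.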

OR1F1 = tested on: T2, OR1F1
T2 sequence (whole entry): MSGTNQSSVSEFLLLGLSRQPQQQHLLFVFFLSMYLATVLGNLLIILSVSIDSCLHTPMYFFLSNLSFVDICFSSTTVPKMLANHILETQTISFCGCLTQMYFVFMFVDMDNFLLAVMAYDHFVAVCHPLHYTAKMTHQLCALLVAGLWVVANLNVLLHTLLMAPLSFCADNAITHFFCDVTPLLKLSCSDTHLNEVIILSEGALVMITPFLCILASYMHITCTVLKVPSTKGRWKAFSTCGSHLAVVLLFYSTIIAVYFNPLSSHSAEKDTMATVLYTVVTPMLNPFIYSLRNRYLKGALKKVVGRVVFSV
Procedure, shortened: as §1

OR1G1 (Homo sapiens) = target: T3, OR1G1 (Homo sapiens) (UniProt P47890)
T3 sequence (whole entry): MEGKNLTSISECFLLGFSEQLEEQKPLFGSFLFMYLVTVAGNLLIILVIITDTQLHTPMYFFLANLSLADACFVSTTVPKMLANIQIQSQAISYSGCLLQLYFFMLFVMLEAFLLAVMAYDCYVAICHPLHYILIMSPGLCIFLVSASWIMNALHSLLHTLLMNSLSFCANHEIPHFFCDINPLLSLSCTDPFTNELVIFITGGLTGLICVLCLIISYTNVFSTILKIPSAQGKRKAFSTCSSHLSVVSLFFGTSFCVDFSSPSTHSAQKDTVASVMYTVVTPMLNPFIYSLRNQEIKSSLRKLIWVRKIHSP
Procedure, shortened: as §1

OR1I1 (Homo sapiens) = target: T4, OR1I1 (Homo sapiens) (UniProt O60431)
T4 sequence (whole entry): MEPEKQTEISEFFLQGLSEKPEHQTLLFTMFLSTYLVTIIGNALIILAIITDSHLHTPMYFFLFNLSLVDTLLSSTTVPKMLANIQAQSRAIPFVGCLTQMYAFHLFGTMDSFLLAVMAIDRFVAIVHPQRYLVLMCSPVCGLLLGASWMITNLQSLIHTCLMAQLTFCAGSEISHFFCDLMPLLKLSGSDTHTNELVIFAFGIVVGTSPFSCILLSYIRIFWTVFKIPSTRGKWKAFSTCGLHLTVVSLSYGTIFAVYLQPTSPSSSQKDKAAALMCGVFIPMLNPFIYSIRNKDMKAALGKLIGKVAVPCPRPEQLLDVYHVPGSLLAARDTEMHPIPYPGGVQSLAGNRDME
Procedure, shortened: as §1

OR1J1 (Homo sapiens) = target: T5, OR1J1 (Homo sapiens) (UniProt Q8NGS3)
T5 sequence (whole entry): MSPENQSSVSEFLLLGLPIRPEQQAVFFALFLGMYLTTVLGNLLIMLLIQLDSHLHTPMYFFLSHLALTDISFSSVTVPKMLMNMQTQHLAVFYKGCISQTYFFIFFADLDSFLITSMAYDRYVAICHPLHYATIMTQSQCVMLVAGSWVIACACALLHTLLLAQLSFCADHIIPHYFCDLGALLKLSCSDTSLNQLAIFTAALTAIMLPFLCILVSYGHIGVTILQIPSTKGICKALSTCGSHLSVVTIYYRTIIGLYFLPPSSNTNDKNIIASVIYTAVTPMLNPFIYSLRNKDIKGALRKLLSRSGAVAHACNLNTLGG
Procedure, shortened: as §1

OR1J2 (Homo sapiens) = target: T6, OR1J2 (Homo sapiens) (UniProt Q8NGS2)
T6 sequence (whole entry): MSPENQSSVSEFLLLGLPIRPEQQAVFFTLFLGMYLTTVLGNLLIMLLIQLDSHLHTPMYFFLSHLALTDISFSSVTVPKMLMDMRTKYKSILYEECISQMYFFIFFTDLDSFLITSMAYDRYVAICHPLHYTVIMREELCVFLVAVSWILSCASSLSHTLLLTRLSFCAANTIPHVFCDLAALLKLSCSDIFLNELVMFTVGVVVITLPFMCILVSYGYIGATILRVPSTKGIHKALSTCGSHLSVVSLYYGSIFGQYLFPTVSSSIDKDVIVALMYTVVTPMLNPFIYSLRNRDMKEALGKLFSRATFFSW
Procedure, shortened: as §1

OR1J4 (Homo sapiens) = target: T7, OR1J4 (Homo sapiens) (UniProt Q8NGS1)
T7 sequence (whole entry): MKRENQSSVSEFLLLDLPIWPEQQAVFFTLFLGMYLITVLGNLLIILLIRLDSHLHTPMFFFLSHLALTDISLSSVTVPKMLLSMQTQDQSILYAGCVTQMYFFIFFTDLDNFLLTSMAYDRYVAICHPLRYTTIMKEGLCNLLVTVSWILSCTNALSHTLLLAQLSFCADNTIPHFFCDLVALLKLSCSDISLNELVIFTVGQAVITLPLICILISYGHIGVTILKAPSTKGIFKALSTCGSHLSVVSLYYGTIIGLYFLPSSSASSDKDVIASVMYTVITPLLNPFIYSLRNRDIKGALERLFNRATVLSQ
Procedure, shortened: as §1

OR1K1 (Homo sapiens) = target: T8, OR1K1 (Homo sapiens) (UniProt Q8NGR3)
T8 sequence (whole entry): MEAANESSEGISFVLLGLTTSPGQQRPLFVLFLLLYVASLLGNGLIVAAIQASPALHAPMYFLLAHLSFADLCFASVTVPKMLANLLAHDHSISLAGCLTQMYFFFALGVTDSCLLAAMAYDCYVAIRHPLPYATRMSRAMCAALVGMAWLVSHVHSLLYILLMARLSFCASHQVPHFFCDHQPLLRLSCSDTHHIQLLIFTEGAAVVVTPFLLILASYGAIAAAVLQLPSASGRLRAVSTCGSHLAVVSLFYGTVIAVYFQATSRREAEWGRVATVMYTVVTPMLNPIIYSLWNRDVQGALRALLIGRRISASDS
Procedure, shortened: as §1

OR1L1 = tested on: T9, OR1L1
T9 sequence (whole entry): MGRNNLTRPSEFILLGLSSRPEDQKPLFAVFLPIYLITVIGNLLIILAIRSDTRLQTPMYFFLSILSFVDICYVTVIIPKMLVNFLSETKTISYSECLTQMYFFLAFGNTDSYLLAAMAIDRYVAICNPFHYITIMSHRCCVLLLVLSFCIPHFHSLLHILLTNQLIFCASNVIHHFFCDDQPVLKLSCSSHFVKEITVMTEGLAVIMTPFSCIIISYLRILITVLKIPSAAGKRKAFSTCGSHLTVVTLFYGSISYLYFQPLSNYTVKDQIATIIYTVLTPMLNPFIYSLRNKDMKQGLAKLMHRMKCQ
Procedure, shortened: as §1

OR1L3 (Homo sapiens) = target: T10, OR1L3 (Homo sapiens) (UniProt Q8NH93)
T10 sequence (whole entry): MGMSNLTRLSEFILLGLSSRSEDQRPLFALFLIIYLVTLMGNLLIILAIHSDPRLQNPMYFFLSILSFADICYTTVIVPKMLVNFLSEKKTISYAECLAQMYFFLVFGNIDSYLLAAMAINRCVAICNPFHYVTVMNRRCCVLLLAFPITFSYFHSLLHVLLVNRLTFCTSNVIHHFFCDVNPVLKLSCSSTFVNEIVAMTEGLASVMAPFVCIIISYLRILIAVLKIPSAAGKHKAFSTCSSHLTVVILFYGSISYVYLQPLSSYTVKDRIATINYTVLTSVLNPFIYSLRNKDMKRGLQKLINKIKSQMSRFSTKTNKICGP
Procedure, shortened: as §1

OR1L4 (Homo sapiens) = target: T11, OR1L4 (Homo sapiens) (UniProt Q8NGR5)
T11 sequence (whole entry): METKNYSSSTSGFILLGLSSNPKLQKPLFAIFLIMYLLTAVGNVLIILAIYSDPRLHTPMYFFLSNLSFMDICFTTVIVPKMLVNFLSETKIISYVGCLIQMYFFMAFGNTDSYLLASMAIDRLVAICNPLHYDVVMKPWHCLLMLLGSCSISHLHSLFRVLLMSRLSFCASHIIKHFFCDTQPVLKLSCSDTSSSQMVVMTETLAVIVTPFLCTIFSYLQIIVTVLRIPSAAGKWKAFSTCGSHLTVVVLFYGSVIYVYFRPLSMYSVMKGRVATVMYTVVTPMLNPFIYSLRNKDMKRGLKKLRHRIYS
Procedure, shortened: as §1

OR1L4 = tested on: T12, OR1L4
T12 sequence (whole entry): T11 sequence (whole entry) with G234R
Procedure, shortened: as §1

OR1L6 = tested on: T13, OR1L6
T13 sequence (whole entry): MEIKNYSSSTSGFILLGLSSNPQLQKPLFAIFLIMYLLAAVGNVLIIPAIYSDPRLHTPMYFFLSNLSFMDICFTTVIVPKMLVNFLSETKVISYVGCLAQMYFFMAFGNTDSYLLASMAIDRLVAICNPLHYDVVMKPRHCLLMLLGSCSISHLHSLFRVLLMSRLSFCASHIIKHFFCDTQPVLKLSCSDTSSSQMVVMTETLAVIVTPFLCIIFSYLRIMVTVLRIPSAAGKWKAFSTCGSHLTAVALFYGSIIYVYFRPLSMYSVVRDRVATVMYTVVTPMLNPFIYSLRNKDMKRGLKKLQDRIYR
Procedure, shortened: as §1

OR1L8 (Homo sapiens) = target: T14, OR1L8 (Homo sapiens) (UniProt Q8NGR8)
T14 sequence (whole entry): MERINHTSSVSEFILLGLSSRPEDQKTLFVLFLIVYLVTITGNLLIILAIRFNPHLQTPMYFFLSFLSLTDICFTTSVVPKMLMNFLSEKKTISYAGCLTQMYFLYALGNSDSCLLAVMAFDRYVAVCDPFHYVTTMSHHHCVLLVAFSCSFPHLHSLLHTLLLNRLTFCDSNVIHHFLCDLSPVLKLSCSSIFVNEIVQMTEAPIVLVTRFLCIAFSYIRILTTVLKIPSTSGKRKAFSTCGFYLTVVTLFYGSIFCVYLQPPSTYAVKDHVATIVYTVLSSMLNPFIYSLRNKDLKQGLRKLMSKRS
Procedure, shortened: as §1

OR1L8 T27P R211P = tested on: T15, OR1L8 T27P R211P
T15 sequence (whole entry): T14 sequence (whole entry) with T27P, R211P
Procedure, shortened: as §1

OR1M1 (Homo sapiens) = target: T16, OR1M1 (Homo sapiens) (UniProt Q8NGA1)
T16 sequence (whole entry): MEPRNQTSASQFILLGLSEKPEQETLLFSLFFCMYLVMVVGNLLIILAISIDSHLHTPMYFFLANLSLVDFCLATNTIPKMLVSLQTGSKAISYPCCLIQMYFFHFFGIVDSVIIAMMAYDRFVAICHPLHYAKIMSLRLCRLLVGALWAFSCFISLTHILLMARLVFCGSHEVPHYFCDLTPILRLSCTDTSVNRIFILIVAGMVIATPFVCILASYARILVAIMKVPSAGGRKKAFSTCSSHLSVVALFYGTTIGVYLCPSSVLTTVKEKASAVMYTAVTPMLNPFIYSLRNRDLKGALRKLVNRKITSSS
Procedure, shortened: as §1

OR1N1 (Homo sapiens) = target: T17, OR1N1 (Homo sapiens) (UniProt Q8NGS0)
T17 sequence (whole entry): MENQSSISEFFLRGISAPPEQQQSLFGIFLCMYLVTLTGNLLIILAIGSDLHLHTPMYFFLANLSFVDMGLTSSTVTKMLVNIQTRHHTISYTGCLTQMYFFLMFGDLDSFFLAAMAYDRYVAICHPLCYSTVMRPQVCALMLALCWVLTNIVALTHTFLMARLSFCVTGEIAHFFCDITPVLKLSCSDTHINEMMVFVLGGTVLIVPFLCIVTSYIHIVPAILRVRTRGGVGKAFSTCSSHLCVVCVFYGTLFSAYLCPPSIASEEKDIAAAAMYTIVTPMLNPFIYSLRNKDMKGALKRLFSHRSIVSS
Procedure, shortened: as §1

OR1N2 W37R = tested on: T18, OR1N2 W37R
T18 sequence (whole entry): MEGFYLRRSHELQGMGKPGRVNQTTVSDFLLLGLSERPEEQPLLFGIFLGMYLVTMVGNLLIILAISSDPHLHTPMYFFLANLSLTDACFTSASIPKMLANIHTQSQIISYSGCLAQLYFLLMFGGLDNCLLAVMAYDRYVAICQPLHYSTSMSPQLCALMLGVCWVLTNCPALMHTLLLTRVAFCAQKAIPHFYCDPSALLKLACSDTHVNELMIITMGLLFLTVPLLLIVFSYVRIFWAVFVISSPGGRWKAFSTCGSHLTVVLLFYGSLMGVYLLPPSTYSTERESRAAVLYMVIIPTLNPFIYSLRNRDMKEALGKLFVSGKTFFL
Procedure, shortened: as §1

Measured: odorant receptor agonist call

CCC1OC(C)=C(O)C1=O (stereo not drawn)
inactive: all assays above
